Experimental data: ChEMBL document CHEMBL1151801, “Synthesis of new indeno[1,2-e]pyrimido[4,5-b][1,4]diazepine-5,11-diones as potential antitumor agents” (2008)
The source made the active and inactive calls.

How the values were obtained:
[1] = system: NCI-H322M; assay: Antitumor activity against human NCI-H322M cells after 48 hrs by SRB assay; format: functional
Method in brief: (§1)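 NCI in vitro human tumor cell line screen. Cells were exposed continuously to compound for 48 h at five concentration levels (100, 10, 1.0, 0.1 and 0.01). Growth was estimated by sulforhodamine B protein staining. GI50 is the concentration giving a 50% reduction in net protein increase relative to control cells over the incubation.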

[2] = system: IGROV-1; assay: Antitumor activity against human IGROV1 cells after 48 hrs by SRB assay; format: functional; conditions: IGROV-1, 48 h; method in brief: as §1
[3] = system: HCC 2998; assay: Antitumor activity against human HCC2998 cells after 48 hrs by SRB assay; format: functional; conditions: HCC 2998, 48 h; method in brief: as §1
[4] = system: MCF7; assay: Antitumor activity against human MCF7 cells after 48 hrs by SRB assay; format: functional; conditions: MCF7, 48 h; method in brief: as §1
[5] = system: BT-549; assay: Antitumor activity against human BT549 cells after 48 hrs by SRB assay; format: functional; conditions: BT-549, 48 h; method in brief: as §1
[6] = system: SF-295; assay: Antitumor activity against human SF295 cells after 48 hrs by SRB assay; format: functional; conditions: SF-295, 48 h; method in brief: as §1
[7] = system: NCI-H460; assay: Antitumor activity against human NCI-H460 cells after 48 hrs by SRB assay; format: functional; conditions: NCI-H460, 48 h; method in brief: as §1
[8] = system: T47D; assay: Antitumor activity against human T47D cells after 48 hrs by SRB assay; format: functional
Method in brief: (§2)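 NCI in vitro human tumor cell line screen. Continuous 48 h drug exposure at five concentrations (100, 10, 1.0, 0.1 and 0.01 µM). Cell growth estimated by sulforhodamine B protein staining. GI50 defined as the concentration giving 50% reduction in net protein increase versus control cells over the incubation.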

[9] = system: NCI-H226; assay: Antitumor activity against human NCI-H226 cells after 48 hrs by SRB assay; format: functional; conditions: NCI-H226, 48 h; method in brief: as §1
[10] = system: PC-3; assay: Antitumor activity against human PC3 cells after 48 hrs by SRB assay; format: functional; conditions: PC-3, 48 h; method in brief: as §1
[11] = system: MDA-MB-435; assay: Antitumor activity against human MDA-MB-435 cells after 48 hrs by SRB assay; format: functional; conditions: MDA-MB-435, 48 h; method in brief: as §1
[12] = system: SF-539; assay: Antitumor activity against human SF539 cells after 48 hrs by SRB assay; format: functional; conditions: SF-539, 48 h; method in brief: as §1
[13] = system: A498; assay: Antitumor activity against human A498 cells after 48 hrs by SRB assay; format: functional; conditions: A498, 48 h; method in brief: as §1
[14] = system: HCT-116; assay: Antitumor activity against human HCT116 cells after 48 hrs by SRB assay; format: functional; conditions: HCT-116, 48 h; method in brief: as §1
[15] = system: A549; assay: Antitumor activity against human A549 cells after 48 hrs by SRB assay; format: functional; conditions: A549, 48 h; method in brief: as §1
[16] = system: OVCAR-8; assay: Antitumor activity against human OVCAR8 cells after 48 hrs by SRB assay; format: functional; conditions: OVCAR-8, 48 h; method in brief: as §1
[17] = system: CCRF-CEM; assay: Antitumor activity against human CCRF-CEM cells after 48 hrs by SRB assay; format: functional; method in brief: as §1
[18] = system: MDA-MB-231; assay: Antitumor activity against human MDA-MB-231 cells after 48 hrs by SRB assay; format: functional; conditions: MDA-MB-231, 48 h; method in brief: as §1
[19] = system: NCI/ADR-RES; assay: Antitumor activity against human NCI/ADR-RES cells after 48 hrs by SRB assay; format: functional; method in brief: as §1
[20] = system: OVCAR-4; assay: Antitumor activity against human OVCAR4 cells after 48 hrs by SRB assay; format: functional; conditions: OVCAR-4, 48 h; method in brief: as §1
[21] = system: SR; assay: Antitumor activity against human SR cells after 48 hrs by SRB assay; format: functional; method in brief: as §1
[22] = system: DU-145; assay: Antitumor activity against human DU145 cells after 48 hrs by SRB assay; format: functional; conditions: DU-145, 48 h; method in brief: as §1
[23] = system: COLO 205; assay: Antitumor activity against human COLO205 cells after 48 hrs by SRB assay; format: functional; conditions: COLO 205, 48 h; method in brief: as §1
[24] = system: HL-60(TB); assay: Antitumor activity against human HL-60(TB) cells after 48 hrs by SRB assay; format: functional; conditions: HL-60, 48 h; method in brief: as §1
[25] = Antitumor activity against human Hs 578T cells after 48 hrs by SRB assay; format: functional; method in brief: as §1
[26] = system: SW-620; assay: Antitumor activity against human SW620 cells after 48 hrs by SRB assay; format: functional; conditions: SW-620, 48 h; method in brief: as §2
[27] = system: SF-268; assay: Antitumor activity against human SF268 cells after 48 hrs by SRB assay; format: functional; conditions: SF-268, 48 h; method in brief: as §1
[28] = system: SNB-75; assay: Antitumor activity against human SNB75 cells after 48 hrs by SRB assay; format: functional; conditions: SNB-75, 48 h; method in brief: as §1
[29] = system: NCI60; assay: Antitumor activity against human NCI60 cells at 1 uM; format: functional, cell-based
[30] = system: HT-29; assay: Antitumor activity against human HT-29 cells after 48 hrs by SRB assay; format: functional; conditions: HT-29, 48 h; method in brief: as §1
[31] = system: MOLT-4; assay: Antitumor activity against human MOLT4 cells after 48 hrs by SRB assay; format: functional; conditions: MOLT-4, 48 h; method in brief: as §1
[32] = system: NCI-H522; assay: Antitumor activity against human NCI-H522 cells after 48 hrs by SRB assay; format: functional; conditions: NCI-H522, 48 h; method in brief: as §1
[33] = system: 786-0; assay: Antitumor activity against human 786-0 cells after 48 hrs by SRB assay; format: functional; conditions: 786-0, 48 h; method in brief: as §1
[34] = system: ACHN; assay: Antitumor activity against human ACHN cells after 48 hrs by SRB assay; format: functional; method in brief: as §1
[35] = system: K562; assay: Antitumor activity against human K562 cells after 48 hrs by SRB assay; format: functional; conditions: K562, 48 h; method in brief: as §1
[36] = system: SK-OV-3; assay: Antitumor activity against human SKOV3 cells after 48 hrs by SRB assay; format: functional; conditions: SK-OV-3, 48 h; method in brief: as §1
[37] = system: UO-31; assay: Antitumor activity against human UO31 cells after 48 hrs by SRB assay; format: functional; conditions: UO-31, 48 h; method in brief: as §2
[38] = system: U-251; assay: Antitumor activity against human U251 cells after 48 hrs by SRB assay; format: functional; conditions: U-251, 48 h; method in brief: as §2
[39] = read-out: LC50 (the source's name)

In the case of `CSc1nc2c(c(=O)[nH]1)NC1=C(C(=O)c3ccccc31)C(c1ccccc1)N2` (stereo not given), the GI50 [1] is reported as 13.5 µM, the CC50 [1, 39] is reported as > 100 µM and the GI50 [2] is reported as 4.54 µM. For the same molecule, the CC50 [2, 39] was > 100 µM, the GI50 [3] was 6.75 µM and the CC50 [3, 39] was > 100 µM. The GI50 [4] was 2.4 µM, the LC50 (concentration causing 50% net cell kill) [4] was > 100 µM and the GI50 [5] was 5.35 µM. The CC50 [5, 39] was > 100 µM, the GI50 [6] was 1.91 µM and the CC50 [6, 39] was > 100 µM. The GI50 [7] was 3.16 µM, the CC50 [7, 39] was > 100 µM and the GI50 [8] was 4.61 µM. For the same molecule, the CC50 [8, 39] was > 100 µM, the GI50 [9] was 4.2 µM and the LC50 [9] was > 100 µM. For the same molecule, the GI50 [10] was 3.64 µM, the CC50 [10, 39] was > 100 µM and the GI50 [11] was 0.49 µM. For the same molecule, the LC50 [11] was > 100 µM, the GI50 [12] was 2.84 µM and the LC50 (concentration killing 50% of cells) [12] was > 100 µM. The GI50 [13] was 2 µM, the LC50 [13] was > 100 µM and the GI50 [14] was 4.21 µM. The LC50 (50% lethal concentration) [14] was > 100 µM, the GI50 [15] was 6.98 µM and the CC50 [15, 39] was > 100 µM. The GI50 [16] was 19.1 µM, the LC50 (concentration causing 50% net cell kill) [16] was > 100 µM and the GI50 [17] was 5.92 µM. For the same molecule, the CC50 [17, 39] was > 100 µM, the GI50 [18] was 4.09 µM and the LC50 (lethal concentration, 50% net cell kill) [18] was > 100 µM. For the same molecule, the GI50 [19] was 4.54 µM, the LC50 [19] was > 100 µM and the GI50 [20] was 5.62 µM. For the same molecule, the CC50 [20, 39] was > 100 µM, the GI50 [21] was 1.51 µM and the LC50 (concentration killing 50% of cells) [21] was > 100 µM. For the same molecule, the GI50 [22] was 13.4 µM, the CC50 [22, 39] was > 100 µM and the GI50 [23] was 3.53 µM. For the same molecule, the CC50 [23, 39] was > 100 µM, the GI50 [24] was 2.51 µM and the LC50 [24] was > 100 µM. For the same molecule, the GI50 [25] was 2.1 µM, the CC50 [25, 39] was > 100 µM and the GI50 [26] was 2.92 µM. The LC50 [26] was > 100 µM, the GI50 [27] was 4.55 µM and the CC50 [27, 39] was > 100 µM. For the same molecule, the GI50 [28] was 1.27 µM, the LC50 [28] was > 100 µM and the Activity [29] was “Active”. For the same molecule, the GI50 [30] was 2.97 µM, the LC50 [30] was > 100 µM and the GI50 [31] was 5.24 µM. For the same molecule, the LC50 [31] was > 100 µM, the GI50 [32] was 1.41 µM and the CC50 [32, 39] was > 100 µM. The GI50 [33] was 6.44 µM, the CC50 [33, 39] was > 100 µM and the GI50 [34] was 3.73 µM. For the same molecule, the CC50 [34, 39] was > 100 µM, the GI50 [35] was 1.27 µM and the LC50 [35] was > 100 µM. The GI50 [36] was 7.65 µM, the LC50 (concentration killing 50% of cells) [36] was > 100 µM and the GI50 [37] was 5.23 µM. For the same molecule, the CC50 [37, 39] was > 100 µM, the GI50 [38] was 3.52 µM and the CC50 [38, 39] was > 100 µM.
